Measurements published in publication PMC10360043 (FASEB journal : official publication of the Federation of …, 2023).

Columns and labels:
ERp5 = molecular target: T1, ERp5 (Homo sapiens, UniProt Q15084); assay: Insulin-based turbidimetric assay, ERp5; assay type: biochemical; details: insulin turbidity assay, 6-point dose curve
T1 sequence (Q15084 20-440): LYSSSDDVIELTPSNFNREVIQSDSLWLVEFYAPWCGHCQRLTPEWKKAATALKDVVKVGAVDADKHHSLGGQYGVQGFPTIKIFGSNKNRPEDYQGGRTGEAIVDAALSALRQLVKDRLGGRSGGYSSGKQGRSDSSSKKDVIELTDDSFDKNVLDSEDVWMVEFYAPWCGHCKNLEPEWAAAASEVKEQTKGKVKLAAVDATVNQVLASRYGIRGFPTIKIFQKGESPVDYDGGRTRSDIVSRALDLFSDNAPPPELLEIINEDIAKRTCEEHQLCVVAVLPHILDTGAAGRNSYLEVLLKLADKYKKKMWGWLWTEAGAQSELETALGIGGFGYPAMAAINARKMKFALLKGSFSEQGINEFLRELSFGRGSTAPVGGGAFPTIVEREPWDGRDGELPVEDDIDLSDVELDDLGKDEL
How it was run: (§1)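 Recombinant enzymes were purchased. Test compound was tested as a 6-point dilution series with enzyme at 10 μg/mL final (ERp5 at 30 μg/mL), 125 μM bovine recombinant insulin, 2 mM EDTA and 100 mM potassium phosphate. The reaction was started with 0.3 mM DTT, and insulin aggregation turbidity was read every minute for 75 min.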

ERp72 = molecular target: T2, ERp72 (Homo sapiens, UniProt P13667); assay: Insulin-based turbidimetric assay, ERp72; assay type: biochemical; details: insulin turbidity assay, 6-point dose curve
T2 sequence (P13667 21-645): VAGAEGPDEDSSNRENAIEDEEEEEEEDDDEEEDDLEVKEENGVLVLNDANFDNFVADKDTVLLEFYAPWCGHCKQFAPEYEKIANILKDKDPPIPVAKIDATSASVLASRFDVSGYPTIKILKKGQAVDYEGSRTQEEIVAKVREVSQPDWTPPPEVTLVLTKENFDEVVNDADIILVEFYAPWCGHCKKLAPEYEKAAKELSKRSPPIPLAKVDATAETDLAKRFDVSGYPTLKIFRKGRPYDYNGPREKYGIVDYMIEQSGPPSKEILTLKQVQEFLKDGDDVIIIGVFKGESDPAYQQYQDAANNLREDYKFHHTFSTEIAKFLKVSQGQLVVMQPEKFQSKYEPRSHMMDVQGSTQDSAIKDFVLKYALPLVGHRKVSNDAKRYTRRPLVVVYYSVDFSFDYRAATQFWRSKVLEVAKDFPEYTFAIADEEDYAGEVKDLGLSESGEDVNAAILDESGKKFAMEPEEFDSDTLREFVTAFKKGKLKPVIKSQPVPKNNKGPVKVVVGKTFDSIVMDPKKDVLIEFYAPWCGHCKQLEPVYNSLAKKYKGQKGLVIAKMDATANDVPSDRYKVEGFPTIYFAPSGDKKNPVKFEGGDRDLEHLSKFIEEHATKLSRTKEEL
How it was run: as §1

ERp57 = molecular target: T3, ERp57 (Homo sapiens, UniProt P30101); assay: Insulin-based turbidimetric assay, ERp57; assay type: biochemical; details: insulin turbidity assay, 6-point dose curve
T3 sequence (P30101 25-505): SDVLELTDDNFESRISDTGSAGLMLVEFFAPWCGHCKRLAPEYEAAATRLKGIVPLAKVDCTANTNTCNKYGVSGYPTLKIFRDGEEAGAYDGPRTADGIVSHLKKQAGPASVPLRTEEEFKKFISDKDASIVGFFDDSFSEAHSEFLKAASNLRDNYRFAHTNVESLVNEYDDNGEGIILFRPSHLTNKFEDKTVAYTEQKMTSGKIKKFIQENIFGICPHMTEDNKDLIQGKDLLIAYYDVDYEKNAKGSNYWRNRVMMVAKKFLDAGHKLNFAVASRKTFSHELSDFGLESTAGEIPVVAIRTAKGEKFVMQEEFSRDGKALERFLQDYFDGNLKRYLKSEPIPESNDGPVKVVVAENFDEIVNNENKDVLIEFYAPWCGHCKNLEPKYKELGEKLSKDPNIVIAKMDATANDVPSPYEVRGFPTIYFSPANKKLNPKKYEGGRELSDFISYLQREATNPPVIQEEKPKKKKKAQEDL
How it was run: as §1

LTR1 receptor = details: cited from earlier work
PDI = PDI (Homo sapiens, UniProt P07237); assay: Insulin-based turbidimetric assay, PDI; assay type: biochemical; details: insulin turbidity assay, 6-point dose curve
How it was run: as §1

LTR2 receptor = details: cited from earlier work
[1] = 40 mg, oral ingestion; cited from earlier work
plasma thiol isomerase = assay: Plasma thiol isomerase activity of patients; assay type: in vivo, human; details: day 28 versus day 0, 40 mg twice daily
[2] = tested on: tissue factor dependent Factor Xa generation; assay: Factor Xa generation assay on OVCAR8 cells; assay type: cell-based, human; details: 1, 3, 10, and 30 µM, 30 minutes; significant at 10 and 30 µM
OVCAR8 cells = assay: PrestoBlue cell viability, OVCAR8; assay type: cell-based, human; details: for OVCAR8 cell viability, time course: concentrations and timepoints used in Figure 4A and B
OVCAR8 tumors [3] = assay: OVCAR8 xenograft in NOG mice; assay type: in vivo; details: 30 mg/kg i.p. daily
OVCAR8 tumors [4] = assay: OVCAR8 xenograft with cisplatin and gemcitabine; assay type: in vivo, NOG mice
HEK293 cell line = assay: PrestoBlue cell viability, HEK293; assay type: cell-based; details: Homo sapiens, HEK293, read-out: cell viability IC50
How it was run: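 HEK293 cells were maintained in high-glucose DMEM with 4 mM glutamine and 10% FBS. Cells were plated at 5,000 per well and grown 24 h, then exposed to test compound or vehicle for 2–24 h. PrestoBlue was added for 10–20 min at 37°C, and fluorescence was read (ex 560/em 590 nm). Signal was expressed as percent of control.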

[5] = tested on: PDI, ERp5, ERp57, and ERp72 levels in OVCAR8 cells; assay: Western blot of thiol isomerase levels in OVCAR8 cells; assay type: cell-based, human; details: 10 μM and 30 μM, 1 hour
[6] = double the FDA approved dose for asthma; cited from earlier work
[7] = Pilot clinical trial, adverse events; assay type: in vivo, human; details: 40 mg twice daily, four women
CA-125 = assay: Pilot clinical trial, CA-125 in relapsed ovarian cancer; assay type: in vivo, human
Gab1 = Gab1 phosphorylation after EGF stimulation; assay type: cell-based, human
EGFR = EGFR phosphorylation after EGF stimulation; assay type: cell-based, human; details: for decrease of EGFR phosphorylation: then EGF, OVCAR8
How it was run: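 OVCAR8 cells, grown to confluence, were serum-starved, exposed to test compound for 1 or 4 h, then stimulated with EGF (100 ng/mL final). Whole-cell extracts were made in M-PER, protein was quantified by Bradford, and samples were run on SDS-PAGE and transferred to PVDF. Blots were blocked in 5% milk/TBS, probed with anti-pEGFR-Y1068 and an HRP secondary in 3% BSA/TBS-0.1% Tween 20. Student's t-test versus the EGF control.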

Chain of PDI (P07237 18-508): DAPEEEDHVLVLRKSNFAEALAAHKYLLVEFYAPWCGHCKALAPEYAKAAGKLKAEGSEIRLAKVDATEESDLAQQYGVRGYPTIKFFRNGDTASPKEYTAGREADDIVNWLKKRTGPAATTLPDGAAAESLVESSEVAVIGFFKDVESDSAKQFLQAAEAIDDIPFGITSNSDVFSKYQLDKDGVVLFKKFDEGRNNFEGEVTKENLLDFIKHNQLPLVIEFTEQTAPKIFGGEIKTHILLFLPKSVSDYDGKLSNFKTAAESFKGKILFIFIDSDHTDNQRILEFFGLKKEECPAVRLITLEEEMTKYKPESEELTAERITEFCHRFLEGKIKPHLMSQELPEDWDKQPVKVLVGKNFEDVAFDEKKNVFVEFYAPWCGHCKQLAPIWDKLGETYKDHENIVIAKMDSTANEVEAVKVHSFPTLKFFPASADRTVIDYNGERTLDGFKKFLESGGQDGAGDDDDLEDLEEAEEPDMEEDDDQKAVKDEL

With `CC(C)(O)c1ccccc1CC[C@@H](SCC1(CC(=O)O)CC1)c1cccc(/C=C/c2ccc3ccc(Cl)cc3n2)c1` [montelukast] the “inhibition of ERp5” value (ERp5) was “inhibited all four thiol isomerases albeit with less potency”, the “inhibition of ERp72” value (ERp72) was “inhibited all four thiol isomerases albeit with less potency” and the “inhibition of ERp57” value (ERp57) was “inhibited all four thiol isomerases albeit with less potency”. For the same compound, the “potency at inhibiting the LTR1 receptor, times more potent than zafirlukast” value (LTR1 receptor) was 2–3 times, the “inhibition of PDI” value (PDI) was “inhibited all four thiol isomerases albeit with less potency” and the “effects on the LTR2 receptor” value (LTR2 receptor) was “minimal effects”.

For `COc1cc(C(=O)NS(=O)(=O)c2ccccc2C)ccc1Cc1cn(C)c2ccc(NC(=O)OC3CCCC3)cc12` [zafirlukast], the peak plasma concentration [1] is given as ~ 3 μM, the “reduction of plasma thiol isomerase activity” value (plasma thiol isomerase) is given as “three out of four patients” and the “inhibition of ERp5” value (ERp5) is given as “concentration-dependent manner”. For the same compound, the “inhibition of ERp72” value (ERp72) was “concentration-dependent manner”, the “Factor Xa generation” value [2] was “dose dependent decrease” and the IC50 (OVCAR8 cells; Homo sapiens, OVCAR-8, read-out: cell viability IC50) was 12 µM. The “OVCAR8 cell viability, time course” value (OVCAR8 cells) was “minimally altered”, the “inhibition of ERp57” value (ERp57) was “concentration-dependent manner” and the “lung metastasis score (scale 0–4)” value (OVCAR8 tumors [3]; 32 days, control group 2.5) was 0.25. The “mean decrease in tumor volume compared to controls” value (OVCAR8 tumors [3]; day 32) was 42%, the “mean decrease of tumor volume relative to cisplatin-gemcitabine alone” value (OVCAR8 tumors [4]; 30 mg/kg zafirlukast daily added to 5 mg/kg cisplatin and 120 mg/kg gemcitabine weekly, after 4 weeks) was 38% and the “decrease in tumor volume compared to the vehicle control” value (OVCAR8 tumors [4]; zafirlukast plus cisplatin and gemcitabine, end of the study) was 83%. The IC50 (HEK293 cell line) was greater than 100 µM, the “change in thiol isomerase expression” value [5] was “No significant change” and the “tolerability of the 40 mg dose” value [6] was “well tolerated”. For the same compound, the “inhibition of PDI” value (PDI) was “concentration-dependent manner”, the “grade 3 or higher adverse events” value [7] was “no grade 3 or higher adverse events reported” and the hemorrhage [7] was “no cases of hemorrhage reported”. For the same compound, the “toxicity considered possibly related to zafirlukast” value [7] was “headache (grade 1)”, the CA-125 response (CA-125; 40 mg twice daily, four women) was “None of the women demonstrated a decrease in CA-125” and the “mean change in CA-125” value (CA-125; following 40 mg twice daily, 0.036 prior to treatment) was 0.015 U/mL per day. For the same compound, the “mean CA-125 doubling time” value (CA-125; following 40 mg twice daily, 29.8 days prior to treatment) was 85.69 days, the “effects on the LTR2 receptor” value (LTR2 receptor) was “minimal effects” and the “decrease of Gab1 phosphorylation” value (Gab1; 10 μM, 1 hour, then EGF, OVCAR8) was 37%. For the same compound, the “Gab1 phosphorylation decreased to” value (Gab1; all other time points and concentrations (10 μM 4 hours; 30 μM 1 and 4 hours)) was no more than 5%, the “decrease of EGFR phosphorylation” value (EGFR; 10 μM, 1 hour) was 18% and the “decrease of EGFR phosphorylation” value (EGFR; 10 μM, four hours) was 39%. For the same compound, the “decrease of EGFR phosphorylation” value (EGFR; 30 μM, 1 hour) was 27% and the “decrease of EGFR phosphorylation” value (EGFR; 30 μM, four hours) was 52%.

For PACMA-31, the “OVCAR8 cell viability, time course” value (OVCAR8 cells) was “minimally altered” and the “inhibition of EGFR activation” value (EGFR; OVCAR8, Figure 4B) was “inhibited EFGR activation in a concentration-dependent manner”.
